Results: the M2OR odorant receptor database
Positions count from the first letter of the chain named.

How the values were obtained:
Details in all cases: stereoisomer not certain
OR2W1 (Homo sapiens) = biological target: T1, OR2W1 (Homo sapiens) (UniProt Q9Y3N9)
T1 sequence (whole entry): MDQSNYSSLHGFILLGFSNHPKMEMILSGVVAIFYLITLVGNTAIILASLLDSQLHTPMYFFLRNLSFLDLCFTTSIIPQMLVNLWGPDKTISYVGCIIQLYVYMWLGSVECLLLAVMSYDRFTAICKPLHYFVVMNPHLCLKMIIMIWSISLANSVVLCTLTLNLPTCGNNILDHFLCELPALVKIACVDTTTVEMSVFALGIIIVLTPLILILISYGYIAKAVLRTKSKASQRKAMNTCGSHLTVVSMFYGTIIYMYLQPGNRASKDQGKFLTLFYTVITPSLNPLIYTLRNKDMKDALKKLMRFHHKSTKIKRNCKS
Outline: (§1)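 Values were gathered from published papers (main text and supplementary material), with extra details requested from the original authors when needed, and checked for typos and inconsistencies. Each receptor–molecule pair is called responsive (active) if the original authors judged the measured signal statistically different from baseline, and non-responsive (inactive) otherwise. Assay methods varied by source, often transient mammalian cell-line luciferase assays. Recorded details include cell line, G-protein, co-transfected protein and tags.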

OR2T6 C23G = test system: T2, OR2T6 C23G
T2 sequence (whole entry): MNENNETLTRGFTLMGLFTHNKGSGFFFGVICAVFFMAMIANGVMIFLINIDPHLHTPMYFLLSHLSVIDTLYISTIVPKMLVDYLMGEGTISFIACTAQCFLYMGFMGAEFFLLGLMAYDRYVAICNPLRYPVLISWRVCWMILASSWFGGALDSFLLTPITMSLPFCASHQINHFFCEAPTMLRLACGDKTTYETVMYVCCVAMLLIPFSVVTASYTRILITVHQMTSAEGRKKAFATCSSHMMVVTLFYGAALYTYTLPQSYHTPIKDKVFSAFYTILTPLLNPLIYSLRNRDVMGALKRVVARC
Outline: as §1

OR2T7 = test system: T3, OR2T7
T3 sequence (whole entry): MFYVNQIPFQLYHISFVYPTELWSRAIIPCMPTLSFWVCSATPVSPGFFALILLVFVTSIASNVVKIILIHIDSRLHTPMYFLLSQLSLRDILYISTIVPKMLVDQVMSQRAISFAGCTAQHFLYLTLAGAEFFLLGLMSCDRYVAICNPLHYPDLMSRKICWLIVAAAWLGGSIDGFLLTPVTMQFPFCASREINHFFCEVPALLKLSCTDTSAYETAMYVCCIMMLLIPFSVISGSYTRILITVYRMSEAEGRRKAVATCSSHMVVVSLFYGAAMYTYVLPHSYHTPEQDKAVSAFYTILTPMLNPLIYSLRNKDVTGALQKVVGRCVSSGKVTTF
Outline: as §1

OR2T8 (Homo sapiens) = biological target: T4, OR2T8 (Homo sapiens) (UniProt A6NH00)
T4 sequence (whole entry): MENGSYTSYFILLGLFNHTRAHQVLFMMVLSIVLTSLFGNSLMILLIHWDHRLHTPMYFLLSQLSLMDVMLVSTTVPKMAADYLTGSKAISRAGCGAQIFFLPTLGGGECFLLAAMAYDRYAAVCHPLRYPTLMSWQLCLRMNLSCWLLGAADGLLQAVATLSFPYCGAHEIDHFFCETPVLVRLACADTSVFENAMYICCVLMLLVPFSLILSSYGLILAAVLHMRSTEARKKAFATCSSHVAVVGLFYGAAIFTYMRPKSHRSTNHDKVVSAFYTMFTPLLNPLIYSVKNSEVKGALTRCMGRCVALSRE
Outline: as §1

OR2V1 (Homo sapiens) = biological target: T5, OR2V1 (Homo sapiens) (UniProt Q8NHB1)
T5 sequence (whole entry): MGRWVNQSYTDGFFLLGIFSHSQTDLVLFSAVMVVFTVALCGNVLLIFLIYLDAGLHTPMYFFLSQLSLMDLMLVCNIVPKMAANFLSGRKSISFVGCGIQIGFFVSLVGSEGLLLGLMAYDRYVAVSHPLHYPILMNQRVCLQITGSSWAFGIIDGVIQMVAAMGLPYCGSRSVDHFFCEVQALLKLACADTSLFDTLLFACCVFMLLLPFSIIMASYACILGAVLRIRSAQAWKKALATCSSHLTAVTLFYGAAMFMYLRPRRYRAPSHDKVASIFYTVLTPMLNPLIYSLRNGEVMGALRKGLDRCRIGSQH
Outline: as §1

OR2V2 (Homo sapiens) = biological target: T6, OR2V2 (Homo sapiens) (UniProt Q96R30)
T6 sequence (whole entry): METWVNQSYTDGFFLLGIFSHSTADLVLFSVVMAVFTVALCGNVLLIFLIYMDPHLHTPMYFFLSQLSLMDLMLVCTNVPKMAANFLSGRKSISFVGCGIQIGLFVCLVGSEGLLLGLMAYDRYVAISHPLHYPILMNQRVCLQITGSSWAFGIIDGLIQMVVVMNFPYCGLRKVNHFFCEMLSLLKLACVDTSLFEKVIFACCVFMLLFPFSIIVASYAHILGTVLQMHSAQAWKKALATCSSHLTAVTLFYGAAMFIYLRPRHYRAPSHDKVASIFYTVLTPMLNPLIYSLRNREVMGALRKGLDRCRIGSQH
Outline: as §1

OR2W1 G96V = test system: T7, OR2W1 G96V
T7 sequence (whole entry): T1 sequence (whole entry) with G96V
Outline: as §1

OR2W1 [1] = test system: T8, OR2W1
T8 sequence (whole entry): T1 sequence (whole entry) with D296N
Outline: as §1

OR2W1 [2] = test system: T9, OR2W1; remark: listed apart in the source
T9 sequence (whole entry): T1 sequence (whole entry) with M81V
Outline: as §1

CCCCC(C)CCC(=O)O (configuration not stated)
odorant receptor agonist call (OR2W1 (Homo sapiens)): inactive

OCc1ccccc1
odorant receptor agonist call (OR2W1 (Homo sapiens)): inactive

Cc1cnc(C)c(C)n1
odorant receptor agonist call (OR2T6 C23G): inactive
odorant receptor agonist call (OR2T7): inactive
odorant receptor agonist call (OR2T8 (Homo sapiens)): inactive
odorant receptor agonist call (OR2V1 (Homo sapiens)): inactive
odorant receptor agonist call (OR2V2 (Homo sapiens)): inactive
odorant receptor agonist call (OR2W1 (Homo sapiens)): inactive
odorant receptor agonist call (OR2W1 G96V): inactive

CCC(C)COC(C)=O (configuration not stated)
odorant receptor agonist call (OR2W1 (Homo sapiens)): inactive
odorant receptor agonist call (OR2W1 [1]): active
odorant receptor agonist call (OR2W1 [2]): active

CCOC(=O)C(C)C
odorant receptor agonist call (OR2W1 (Homo sapiens)): inactive
odorant receptor agonist call (OR2W1 [1]): active
odorant receptor agonist call (OR2W1 [2]): inactive

CCC=CCCOC(C)=O
odorant receptor agonist call (OR2W1 (Homo sapiens)): active
odorant receptor agonist call (OR2W1 [1]): active
odorant receptor agonist call (OR2W1 [2]): active

CC(C)(S)CCOC=O
odorant receptor agonist call (OR2W1 (Homo sapiens)): active
odorant receptor agonist call (OR2W1 [1]): active
odorant receptor agonist call (OR2W1 [2]): active

CCCCCCCC(=O)[O-].[H+]
odorant receptor agonist call (OR2W1 (Homo sapiens)): active
odorant receptor agonist call (OR2W1 [1]): active
odorant receptor agonist call (OR2W1 [2]): inactive

C=CC(=O)CCCCC
odorant receptor agonist call (OR2W1 (Homo sapiens)): active
odorant receptor agonist call (OR2W1 [1]): active
odorant receptor agonist call (OR2W1 [2]): active

C=CC(O)CCCCC (configuration not stated)
odorant receptor agonist call (OR2W1 (Homo sapiens)): active
odorant receptor agonist call (OR2W1 [1]): active
odorant receptor agonist call (OR2W1 [2]): active

c1coc(CSCc2ccco2)c1
odorant receptor agonist call (OR2W1 (Homo sapiens)): active
odorant receptor agonist call (OR2W1 [1]): active
odorant receptor agonist call (OR2W1 [2]): active

SCCc1ccccc1
odorant receptor agonist call (OR2W1 (Homo sapiens)): active
odorant receptor agonist call (OR2W1 [1]): active
odorant receptor agonist call (OR2W1 [2]): active

CCCCCC=CCCC=O
odorant receptor agonist call (OR2W1 (Homo sapiens)): active
odorant receptor agonist call (OR2W1 [1]): active
odorant receptor agonist call (OR2W1 [2]): inactive

CCOC(=O)CCSC
odorant receptor agonist call (OR2W1 (Homo sapiens)): active
odorant receptor agonist call (OR2W1 [1]): active
odorant receptor agonist call (OR2W1 [2]): active

CCC=CCCC=CC=O
odorant receptor agonist call (OR2W1 (Homo sapiens)): active
odorant receptor agonist call (OR2W1 [1]): active
odorant receptor agonist call (OR2W1 [2]): active

CC(=O)OCCC(C)C
odorant receptor agonist call (OR2W1 (Homo sapiens)): active
odorant receptor agonist call (OR2W1 [1]): active
odorant receptor agonist call (OR2W1 [2]): active

CC(S)c1ccccc1 (configuration not stated)
odorant receptor agonist call (OR2W1 (Homo sapiens)): active
odorant receptor agonist call (OR2W1 [1]): active
odorant receptor agonist call (OR2W1 [2]): active

CCC=CCCC=CCO
odorant receptor agonist call (OR2W1 (Homo sapiens)): active
odorant receptor agonist call (OR2W1 [1]): active
odorant receptor agonist call (OR2W1 [2]): active

CC1=CCC(C(C)C)C=C1 (configuration not stated)
odorant receptor agonist call (OR2W1 (Homo sapiens)): active
odorant receptor agonist call (OR2W1 [1]): active
odorant receptor agonist call (OR2W1 [2]): inactive

COC(=O)C=Cc1ccccc1
odorant receptor agonist call (OR2W1 (Homo sapiens)): active
odorant receptor agonist call (OR2W1 [1]): active
odorant receptor agonist call (OR2W1 [2]): active

CCC(C)CO (configuration not stated)
odorant receptor agonist call (OR2W1 (Homo sapiens)): active
odorant receptor agonist call (OR2W1 [1]): active
odorant receptor agonist call (OR2W1 [2]): active

COCCC(C)(C)S
odorant receptor agonist call (OR2W1 (Homo sapiens)): active
odorant receptor agonist call (OR2W1 [1]): active
odorant receptor agonist call (OR2W1 [2]): inactive

CC=Cc1ccc(OC)cc1
odorant receptor agonist call (OR2W1 (Homo sapiens)): active
odorant receptor agonist call (OR2W1 [1]): active
odorant receptor agonist call (OR2W1 [2]): active

CCCCC1CCC(=O)O1 (configuration not stated)
odorant receptor agonist call (OR2W1 (Homo sapiens)): active
odorant receptor agonist call (OR2W1 [1]): active
odorant receptor agonist call (OR2W1 [2]): active

OCCc1ccccc1
odorant receptor agonist call (OR2W1 (Homo sapiens)): active
odorant receptor agonist call (OR2W1 [1]): active
odorant receptor agonist call (OR2W1 [2]): inactive

C=Cc1ccc(O)cc1
odorant receptor agonist call (OR2W1 (Homo sapiens)): active
odorant receptor agonist call (OR2W1 [1]): active
odorant receptor agonist call (OR2W1 [2]): active

CCCCCC(C)O (configuration not stated)
odorant receptor agonist call (OR2W1 (Homo sapiens)): active
odorant receptor agonist call (OR2W1 [1]): active
odorant receptor agonist call (OR2W1 [2]): active

CCCSSCCC
odorant receptor agonist call (OR2W1 (Homo sapiens)): active
odorant receptor agonist call (OR2W1 [1]): active
odorant receptor agonist call (OR2W1 [2]): inactive

CCCCCCCCCC(=O)OCC
odorant receptor agonist call (OR2W1 (Homo sapiens)): active
odorant receptor agonist call (OR2W1 [1]): active
odorant receptor agonist call (OR2W1 [2]): active

CCOC(=O)C=Cc1ccccc1
odorant receptor agonist call (OR2W1 (Homo sapiens)): active
odorant receptor agonist call (OR2W1 [1]): active
odorant receptor agonist call (OR2W1 [2]): active

CCCC(S)CCO (configuration not stated)
odorant receptor agonist call (OR2W1 (Homo sapiens)): active
odorant receptor agonist call (OR2W1 [1]): active
odorant receptor agonist call (OR2W1 [2]): inactive

CC1=CCC(C(C)(C)S)CC1 (configuration not stated)
odorant receptor agonist call (OR2W1 (Homo sapiens)): active
odorant receptor agonist call (OR2W1 [1]): active
odorant receptor agonist call (OR2W1 [2]): inactive

CCCCCCCC(=O)OCC
odorant receptor agonist call (OR2W1 (Homo sapiens)): active
odorant receptor agonist call (OR2W1 [1]): active
odorant receptor agonist call (OR2W1 [2]): inactive

CC(=O)c1ccc(C)cc1
odorant receptor agonist call (OR2W1 (Homo sapiens)): active
odorant receptor agonist call (OR2W1 [1]): active
odorant receptor agonist call (OR2W1 [2]): active
